LGR2 antag = blocks bursicon-induced cAMP signaling via Drosophila LGR2 | HEK293 LGR2, CRE-luciferase, bursicon-stimulated, 4 h | inhibition, % at 9.99 µM | 380,000 tested, 0.35% active | AID 720647;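 active = drop in luminescence signal, shown as inhibition above about 50% in the replicate tests, limit read from the data, passing the limit was not always enough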;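 also: agonist challenge used bursicon conditioned medium at about half maximal strength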
TROY signal inh = inhibitors of TROY-dependent NF-kB signaling. Q293 LMP1-TROYcd NF-kB luciferase reporter, 4 h. inhibition, % at 10 µM. 360,000 tested, 0.98% active. AID 1347056;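 active = compounds whose plate-normalised and pattern-corrected inhibition of the luciferase reporter signal at the single screening dose is 50% or more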
XiGFP reactiv = activators of X-chromosome reactivation in mouse fibroblasts | XiGFP mouse fibroblasts, % GFP-positive cells imaging, 3 d; cells co-treated with 5-aza-dC sensitizer; scaled so ellipticine positive control = 100% | activation, % at 7.58 µM | 360,000 tested, 0.055% active | AID 743238;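 active = mean normalized replicate activation at least 10% and every replicate at or above 10%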
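Schedule: 3 d treatment, 15 min room-temperature fixation; system: 68-5-11 XiGFP fibroblast line; buffer or medium: DMEM plus 5-aza-dC sensitizer; control set: ellipticine 6 µM positive control; compound: one concentration, pinned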
TWEAK-Fn14 inh = blocks TWEAK-Fn14 interaction in a reporter cell assay | TWEAK-stimulated Fn14 reporter cells, luciferase luminescence, 8 h | 360,000 tested, 2% active | inhibition, % at 10 µM; in the data active = inhibition above about 50%
CaV13 ICDI inh = Primary screen for inhibitors of IQ motif and Ca2+-dependent inactivation inhibitor domain binding in CACNA1D, Förster resonance energy transfer in living cells, …; HEK cells, CFP/YFP FRET ICDI-IQ, plate reader, 10 min; percent FRET-ratio fall versus neutral wells; inhibition, % at 12.3 µM; 340,000 tested, 0.098% active; AID 743397;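 active = mean replicate inhibition of at least 30% and at least 1% of replicates passing that level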
Hits are given with their value; i = inactive; ? = inconclusive; nt = no result given. A selection: hits, their analogues and other compounds. The true share with any hit is near 2%.

SMILES	LGR2 antag	TROY signal inh	XiGFP reactiv	TWEAK-Fn14 inh	CaV13 ICDI inh
Cc1cc(C)nc(S/C=C/C(=O)c2ccccc2F)n1	nt	70	i	93	i
O=C(CCl)N(c1ccc(Cl)cc1)c1c[nH]c2ccccc12	i	i	nt	67	i
Cn1c(N)c(C(=O)COC(=O)c2ccccc2C(=O)c2ccccc2)c(=O)n(C)c1=O	i	i	i	i	i
O=C(C[C@H]1CC[C@@H]2NC[C@H](O)COC[C@H]2O1)Nc1nccs1	nt	nt	i	nt	nt
O=C(CN1C(=O)COc2ccccc21)N(Cc1cccnc1)Cc1cccc(F)c1	i	i	nt	68	i
COc1ccc(OCCCCn2c(CO)nc3ccccc32)cc1	i	i	i	69	i
Oc1c(Cl)cc(Cl)c2cccnc12	i	63	i	i	i
Cn1cnc(S(=O)(=O)N2C[C@H](O)COC[C@H]3O[C@H](CC(=O)NCc4ccc(F)cc4)CC[C@@H]32)c1	i	nt	i	nt	nt
O=C(CSc1cn(CC(=O)N2CCOCC2)c2ccccc12)N1CCOCC1	i	i	i	i	i
C[C@@H]1CCCCO[C@@H](CN(C)Cc2ccccc2)[C@@H](C)CN([C@H](C)CO)C(=O)c2cc(NS(C)(=O)=O)ccc2O1	i	nt	i	nt	nt
CCNC(=S)NNC(=O)c1csc2c1CCC(C)C2 (configuration not stated)	nt	i	nt	i	i
O=C(Nc1nc2c(s1)CN(Cc1ccccc1)CC2)C1CCC1	i	i	i	i	i
O=[N+]([O-])/C=C\c1ccc(N2CCOCC2)cc1	?	53	i	53	i
Cc1noc(C)c1S(=O)(=O)Nc1ccc2c(c1)C(=O)N([C@H](C)CO)C[C@H](C)[C@@H](CN(C)Cc1ccncc1)OCCCC[C@@H](C)O2	i	nt	i	nt	nt
FC(F)(F)c1cccc(Nc2cc(-c3ccccc3)nc3ncnn23)c1	i	i	i	i	i
Cc1ccc(CNc2ccc(N3CCOCC3)cc2)s1	nt	50	nt	i	i
CC(=O)Nc1ccc2c(c1)CC(=O)N(C)C[C@@H](C)[C@H](CN(C)C)O2	nt	nt	i	nt	nt
CCCN1C[C@H](C)[C@H](OC)CN(C)C(=O)c2cc(NC(=O)c3cccc(OC)c3)ccc2OC[C@H]1C	i	nt	i	nt	nt
CC(=O)c1ccc(NC(=O)Nc2ccc([N+](=O)[O-])cc2)cc1	i	i	i	i	i
COc1cccc(C(=O)Nc2ccc3c(c2)OC[C@@H](C)N(CC2CC2)C[C@H](C)[C@H](OC)CN(C)C3=O)c1	?	nt	i	nt	nt
CCOC(=O)c1c(-c2ccccc2Cl)csc1NC(=O)CSc1nc(C)cc(=O)[nH]1	i	59.4	i	i	i
COc1ccc(S(=O)(=O)Nc2cccc3c2O[C@H](CN(C)C(=O)Nc2c(C)noc2C)[C@H](C)CN([C@H](C)CO)C3=O)cc1	i	nt	i	nt	nt
O=C(Nc1nnc(CCS(=O)(=O)c2ccc(Br)cc2)s1)c1ccc([N+](=O)[O-])cc1	nt	i	nt	51	i
Cn1c(SCC(=O)N/N=C/c2ccc([N+](=O)[O-])s2)nnc1-c1ccccc1	i	i	i	58.3	i
CCCNC(=O)N[C@@H]1CC[C@@H](CC(=O)NC2CCC2)O[C@H]1CO	i	nt	i	nt	nt
SMILES	LGR2 antag	TROY signal inh	XiGFP reactiv	TWEAK-Fn14 inh	CaV13 ICDI inh
Cc1ccc2c(c1)-c1nc3ccccc3cc1C2=NC1CCCCC1	nt	i	i	i	i
NC(=O)c1ccsc1NC(=O)CN1CCN(S(=O)(=O)c2ccccc2C(F)(F)F)CC1	i	50.4	i	i	i
Cc1ccc(CNc2ccc3c(c2)ncn3C)cc1	i	i	nt	i	i
COc1ccc(CCN=C(N)NS(=O)(=O)c2ccc(F)cc2)cc1	i	i	i	i	73
COc1ccc(-c2nnc3sc(CN4C(=O)c5ccccc5C4=O)nn23)cc1	nt	i	nt	93.3	nt
COc1cccc(S(=O)(=O)Nc2ccc3c(c2)[C@@H]2C[C@@H](CC(=O)N[C@@H](C)c4ccccc4)O[C@H](CO)[C@@H]2O3)c1	i	nt	i	nt	nt
N#Cc1nc(NCC(F)F)nc(Nc2cc(F)cc(F)c2)n1	i	i	i	92	i
O=C(NCC(c1cccnc1)N1CCN(c2ccc(F)cc2)CC1)C1CCCCC1 (configuration not stated)	nt	i	nt	i	i
